Measurements: ChEMBL document CHEMBL4004879, “Synthesis of extended conjugated indolyl chalcones as potent anti-breast cancer, anti-inflammatory and antioxidant agents” (Bioorg Med Chem Lett, 2017)
Counter-ions that a name gives are not always drawn.

Experiments:
[1] = Antioxidant activity assessed as inhibition of DPPH radical generation at 1 mM after 30 mins relative to control; format: functional
Procedure, shortened: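 1 ml of compound (1 mM) mixed with 3.0 ml DPPH (0.5 mmol/L in methanol). Absorbance at 517 nm after 30 min at 37 °C. % scavenging = (A control − A sample)/A control × 100, with control being DPPH alone. Ascorbic acid as standard; mean of two replicates.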

MCF7 = assay: Cytotoxicity against human MCF7 cells after 48 hrs by SRB assay; format: functional; conditions: MCF7, 48 h; for CC50: read-out: LC50 (the source's name)
Procedure, shortened: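 MCF-7 cells grown in RPMI-1640 with 10% FCS at 37 °C, 5% CO2. Cells with >97% viability (trypan blue) seeded and grown one day, then exposed to several concentrations for 48 h, in triplicate. Fixed with TCA at 4 °C for 1 h, stained with 0.4% SRB, bound dye dissolved in 0.01 M Tris pH 10.4, OD read at 540 nm. GI50 obtained by regression; TGI and LC50 from Ti/Tz.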

[2] = Antioxidant activity assessed as inhibition of superoxide radical generation at 1 mM after 5 mins by NBT reduction assay relative to control; format: functional
Procedure, shortened: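 1 ml NBT solution ([…]), 1 ml NADH ([…]) and 1 ml compound (1 mM) mixed, all in phosphate buffer pH 7.4. Reaction started with 1 ml PMS ([…]), then incubated 25 °C for 5 min. Absorbance at 560 nm against blank; % inhibition from control and sample absorbances. Ascorbic acid standard; mean of two replicates.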

[3] = Antioxidant activity assessed as inhibition of nitric oxide radical generation at 1 mM using sodium nitroprusside after 150 mins by Griess assay relative to control; format: functional
Procedure, shortened: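 NO generated from 1 ml 10 mM sodium nitroprusside mixed with 1 ml of 1 mM compound in phosphate buffer (0.2 M, pH 7.4). Incubated 25 °C for 150 min, then mixed with 1.0 ml Griess reagent (1% sulphanilamide, 0.1% naphthylethylenediamine dichloride, 2% phosphoric acid). Absorbance read at 546 nm; % inhibition from control and sample absorbances. Ascorbic acid standard; mean of two replicates.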

[4] = Antiinflammatory activity assessed as inhibition of heat-induced egg albumin denaturation at 1 mM after 15 mins relative to control; format: functional
Procedure, shortened: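 Egg albumin from fresh hen's egg (0.4 ml) in PBS pH 6.4 with test solution (1 mM), 10 ml total; water as control. Incubated 37±2 °C for 15 min, then heated 70 °C for 5 min. After cooling, absorbance read at 660 nm against vehicle blank. Diclofenac sodium 1 mM as reference. % inhibition of denaturation calculated from test and control absorbances.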

Vero = assay: (§1) Cytotoxicity against African green monkey Vero cells after 48 hrs by SRB assay; format: cell-based; conditions: chlorocebus sabaeus, vero, 48 h
[5] = as §1; format: cell-based; conditions: chlorocebus sabaeus, Vero cells

SMILES	inhibition [1] [%]	GI50 (MCF7) [µM]	TGI (MCF7) [µM]	CC50 (MCF7) [µM]	inhibition [2] [%]	inhibition [3] [%]	inhibition [4] [%]	LC50 (Vero) [µM]	TGI (Vero) [µM]	GI50 at 48 h [5] [µM]
COc1ccc(/C(Cl)=C/C=C(\C#N)C(=O)c2c[nH]c3ccc(OC)cc23)cc1	16.7	87.1	> 100	> 100	60.7	41.6	79.5			
COc1ccc(/C(Cl)=C/C=C(\C#N)C(=O)c2c(C)[nH]c3ccccc23)cc1	34.2	56.7	> 100	> 100	63.1	74	83.1			
COc1cc(/C(Cl)=C/C=C(\C#N)C(=O)c2c[nH]c3ccccc23)cc(OC)c1OC	21.1	4	94.3	> 100	59.1	73.3	86.2	54.2	35.9	16.2
COc1ccc2[nH]cc(C(=O)/C(C#N)=C/C=C(\Cl)c3cc(OC)c(OC)c(OC)c3)c2c1	46	39.2	> 100	> 100	50	68.3	84.4	45.2	12.1	9.5
Cc1[nH]c2ccccc2c1C(=O)/C(C#N)=C/C=C(\Cl)c1ccc(Br)cc1	15.8	73.9	73.8	> 100	69.1	78.3	85.3			
COc1cc(/C(Cl)=C/C=C(\C#N)C(=O)c2c[nH]c3ccc(Br)cc23)cc(OC)c1OC	26.3	30.8	96.5	> 100	50	36.7	90.8	41.5	22.1	7.6
COc1ccc(/C(Cl)=C/C=C(\C#N)C(=O)c2c[nH]c3ccc(Br)cc23)cc1OC	11.8	31.9	> 100	> 100	80.9	57.5	21.1	51.8	38.4	8.2
COc1ccc(/C(Cl)=C/C=C(\C#N)C(=O)c2c[nH]c3ccccc23)cc1OC	15.8	44.2	> 100	> 100	63.6	75	85.3			
COc1cccc2c1C(=O)c1c(O)c3c(c(O)c1C2=O)C[C@@](O)(C(=O)CO)C[C@@H]3O[C@H]1C[C@H](N)[C@H](O)[C@H](C)O1 [DOXORUBICIN HYDROCHLORIDE]		< 0.1	11	97.1				52.6	> 10	19
N#C/C(=C\C=C(/Cl)c1ccc(Br)cc1)C(=O)c1c[nH]c2ccccc12	18.4	72.5	81.5	> 100	65.5	76.7	38.5			
O=C1O[C@H]([C@@H](O)CO)C(O)=C1O	44.2				74.1	42.6				
N#C/C(=C\C=C(/Cl)c1ccc(Br)cc1)C(=O)c1c[nH]c2ccc(Br)cc12	15.8	> 100	> 100	> 100	83.6	67.5	90.8			
COc1ccc2[nH]cc(C(=O)/C(C#N)=C/C=C(\Cl)c3ccc(Br)cc3)c2c1	40.8	79.9	> 100	> 100	54.5	76.7	88.1			
COc1ccc(/C(Cl)=C/C=C(\C#N)C(=O)c2c[nH]c3ccccc23)cc1	23.4	47.3	> 100	> 100	61.3	76.9	80.2			
COc1ccc(/C(Cl)=C/C=C(\C#N)C(=O)c2c(C)[nH]c3ccccc23)cc1OC	22.4	29.6	93	> 100	66.4	75.8	79.8	65.9	41.1	11.8
COc1cc(/C(Cl)=C/C=C(\C#N)C(=O)c2c(C)[nH]c3ccccc23)cc(OC)c1OC	14.5	< 0.1	83.7	> 100	58.2	74.2	80.7	68.3	42.6	12.4
O=C(O)Cc1ccccc1Nc1c(Cl)cccc1Cl							90.2			
COc1ccc(/C(Cl)=C/C=C(\C#N)C(=O)c2c[nH]c3ccc(Br)cc23)cc1	15.6	80.3	> 100	> 100	62.2	56.2	78.2			
COc1ccc2[nH]cc(C(=O)/C(C#N)=C/C=C(\Cl)c3ccc(OC)c(OC)c3)c2c1	34.2	44.9	> 100	> 100	58.2	74.2	87.2			
